Source: ChEMBL document CHEMBL2150922, “A sulfoximine-based inhibitor of human asparagine synthetase kills L-asparaginase-resistant leukemia cells” (Bioorg Med Chem, 2012)
The source made the active and inactive calls. The calls are words filed in the database; no cut-off is given here.

How the values were obtained:
[1] = biological target: T1, Asparagine synthetase [glutamine-hydrolyzing] (Homo sapiens, UniProt P08243); assay: Inhibition of human recombinant ASNS expressed in Sf9 cells assessed as assessed as initial inhibition constant for ammonia dependent production of inorganic pyrophosphate by spectrophotometry analysis
T1 sequence (P08243 whole entry): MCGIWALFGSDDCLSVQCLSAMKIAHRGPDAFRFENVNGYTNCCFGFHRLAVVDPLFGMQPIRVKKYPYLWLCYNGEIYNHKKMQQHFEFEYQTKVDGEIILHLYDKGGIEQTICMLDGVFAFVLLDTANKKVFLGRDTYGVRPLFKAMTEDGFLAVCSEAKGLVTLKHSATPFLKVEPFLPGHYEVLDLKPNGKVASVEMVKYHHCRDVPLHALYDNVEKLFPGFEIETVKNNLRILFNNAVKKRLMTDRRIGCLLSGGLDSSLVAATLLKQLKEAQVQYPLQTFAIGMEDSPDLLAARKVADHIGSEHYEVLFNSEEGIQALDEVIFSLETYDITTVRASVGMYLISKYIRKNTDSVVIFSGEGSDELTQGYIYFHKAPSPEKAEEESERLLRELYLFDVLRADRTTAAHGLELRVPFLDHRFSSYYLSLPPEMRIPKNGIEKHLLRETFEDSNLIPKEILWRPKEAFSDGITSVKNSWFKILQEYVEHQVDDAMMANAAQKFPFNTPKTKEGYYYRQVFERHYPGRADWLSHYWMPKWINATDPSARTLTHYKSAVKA
Outline: (§1)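 PPi formation was coupled to NADH loss at 340 nm over 20 min. Progress curves at fixed inhibitor levels were fitted, and Ki was taken from k versus [I] with Ka 0.1 mM. Duplicates.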

[2] = biological target: T1, Asparagine synthetase [glutamine-hydrolyzing]; assay: Inhibition of human recombinant ASNS expressed in Sf9 cells assessed as initial inhibition constant for glutamine dependent production of inorganic pyrophosphate by spectrophotometry analysis
[3] = biological target: T1, Asparagine synthetase [glutamine-hydrolyzing]; assay: Inhibition of human recombinant ASNS expressed in Sf9 cells assessed as assessed as overall inhibition constant for ammonia dependent production of inorganic pyrophosphate by spectrophotometry analysis; outline: as §1
[4] = biological target: T1, Asparagine synthetase [glutamine-hydrolyzing]; assay: Inhibition of human recombinant ASNS expressed in Sf9 cells assessed as overall inhibition constant for glutamine dependent production of inorganic pyrophosphate by spectrophotometry analysis
MOLT-4 [5] = assay: Cytotoxicity against human ASNase-resistant MOLT4 cells assessed as cell viability at 0.06 mM after 48 hrs by MTS assay in presence of ASNase; assay type: functional, cell-based
Outline: (§2)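 MOLT-4R cells grown in RPMI 1640 with 10% heat-inactivated FBS and penicillin-streptomycin at 37°C under 5% CO2. Cells were exposed to 10-1000 µM inhibitor, with or without 1 U/mL ASNase, for 48 h. Read-out was MTS at 490 nm, as titer relative to untreated cells at t=0; mean ± SD of triplicates.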

MOLT-4 [6] = assay: Cytotoxicity against human ASNase-resistant MOLT4 cells assessed as cell viability at 130 uM after 48 hrs by MTS assay in presence of ASNase; assay type: functional, cell-based; outline: as §2
MOLT-4 [7] = assay: Cytotoxicity against human ASNase-resistant MOLT4 cells assessed as cell viability at 0.13 mM after 48 hrs by MTS assay in absence of ASNase; assay type: functional, cell-based; outline: as §2
MOLT-4 [8] = assay: Cytotoxicity against human ASNase-resistant MOLT4 cells assessed as cell viability after 48 hrs by MTS assay in absence of ASNase relative to sulfoximine 1
MOLT-4 [9] = assay: Cytotoxicity against human ASNase-resistant MOLT4 cells assessed as cell viability at >500 uM after 48 hrs by MTS assay in absence of ASNase
MOLT-4 [10] = assay: Cytotoxicity against human ASNase-sensitive MOLT4 cells assessed as cell viability at 250 to 500 uM after 48 hrs by MTS assay; assay type: functional, cell-based
Outline: (§3)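 The ASNase-sensitive MOLT-4S line was kept in RPMI 1640 with 10% heat-inactivated FBS and penicillin-streptomycin at 37°C, 5% CO2. They were incubated 48 h with 10-1000 µM compound and no ASNase. Viability was measured by MTS (OD 490) relative to t=0 cell number; mean ± SD of triplicates.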

MOLT-4 [11] = assay: Cytotoxicity against human ASNase-resistant MOLT4 cells assessed as cell viability at 250 uM after 48 hrs by MTS assay in presence of ASNase; assay type: functional, cell-based; outline: as §2
MOLT-4 [12] = assay: Cytotoxicity against human ASNase-resistant MOLT4 cells assessed as cell viability after 48 hrs by MTS assay in absence of ASNase; assay type: functional, cell-based; outline: as §2
MOLT-4 [13] = assay: Cytotoxicity against human ASNase-sensitive MOLT4 cells assessed as cell viability at 130 uM after 48 hrs by MTS assay; assay type: functional, cell-based; outline: as §3
MOLT-4 [14] = assay: Cytotoxicity against human ASNase-resistant MOLT4 cells assessed as cell viability at 0.06 mM after 48 hrs by MTS assay in absence of ASNase; assay type: functional, cell-based; outline: as §2

| Ki [1] [nM] | Ki [2] [nM] | Ki [3] [nM] | Ki [4] [nM] | Structure (SMILES) | Activity (MOLT-4 [5]) | Activity (MOLT-4 [6]) | Activity (MOLT-4 [7]) | fold change (FC) (MOLT-4 [8]) | Activity (MOLT-4 [9]) | Activity (MOLT-4 [10]) | Activity (MOLT-4 [11]) | Activity (MOLT-4 [12]) | Activity (MOLT-4 [13]) | Activity (MOLT-4 [14]) |
| --- | --- | --- | --- | --- | --- | --- | --- | --- | --- | --- | --- | --- | --- | --- |
| 3040 | 4500 | 310 | 840 | C[S+]([O-])(CCC(=O)O)=NP(=O)(O)OC[C@H]1O[C@@H](n2cnc3c(N)ncnc32)[C@H](O)[C@@H]1O (mixture of isomers) |  |  |  |  |  |  |  |  |  |  |
| 450 | 490 | 33 | 8 | C[S+]([O-])(CCN)=NP(=O)(O)OC[C@H]1O[C@@H](n2cnc3c(N)ncnc32)[C@H](O)[C@@H]1O (mixture of isomers) | inactive | Active | Active | 7 | Active | Active | Active | Dose-dependent effect | Active | inactive |
| 280 | 1000 | 2.5 | 24 | C[S+]([O-])(C[C@H](N)C(=O)O)=NP(=O)(O)OC[C@H]1O[C@@H](n2cnc3c(N)ncnc32)[C@H](O)[C@@H]1O (mixture of isomers) |  |  |  |  |  |  |  |  |  |  |
